One assay relates to Plasmodium falciparum. In words: Antimalarial activity against Plasmodium falciparum 3D7 asexual cultures grown under 5% haematocrit assessed as decrease in parasite DNA level by flow cytometry. Type of assay: functional, organism-based.
The target of assay [1] is T1, Ribosyldihydronicotinamide dehydrogenase [quinone] (Homo sapiens) (UniProt P16083).
T1 sequence (whole entry): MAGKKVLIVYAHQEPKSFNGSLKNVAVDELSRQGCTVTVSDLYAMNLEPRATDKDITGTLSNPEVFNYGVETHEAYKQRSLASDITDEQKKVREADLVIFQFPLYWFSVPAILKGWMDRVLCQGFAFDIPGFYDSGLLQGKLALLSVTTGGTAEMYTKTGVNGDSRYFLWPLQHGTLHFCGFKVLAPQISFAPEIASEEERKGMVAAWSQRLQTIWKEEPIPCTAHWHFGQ
In words: Inhibition of recombinant human NQO2 assessed as change in rate of decolouration of DCPIP at 10 uM measured over 1 min by spectrophotometric method. In short, it runs like this: (§1)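 The NQO2 enzymatic activity was followed spectrophotometrically as the decolouration of the blue redox dye 2,6-dichlorophenolindophenol (DCPIP) at pH 7.4.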

Assay [2] has as its target T2, Ribosyldihydronicotinamide dehydrogenase [quinone] (Homo sapiens, UniProt P16083).
T2 sequence (P16083 whole entry): T1 sequence (whole entry)
In words: Inhibition of recombinant human NQO2 assessed as change in rate of decolouration of DCPIP measured over 1 min by spectrophotometric method. In short, it runs like this: as §1

The source made the active and inactive calls. No cut-off for these calls is given here.

What is called IC50 is the midpoint of a concentration-inhibition curve.

Take `CC(=N)Nc1ccc(-c2ccc(-c3ccccc3)o2)cc1`: the IC50 in the assay on Plasmodium falciparum was 770 nM. Also, the inhibition result in assay [1] was “inactive”.
For the compound `N=C(N)c1ccc(-c2nc(-c3ccccc3)c[nH]2)cc1`, the results for the IC50 (in assay [2]; with Plasmodium falciparum) were 1110 nM and 5300 nM, respectively.
Take `CC(=O)Nc1cccc(-c2ccc(-c3ccccc3)o2)c1`: the 50% inhibitory concentration (IC50) in assay [2] was 1140 nM.
For the compound `Cn1cc(-c2ccccc2)nc1-c1ccc(C(=N)N)cc1`, in assay [1], the inhibition entry is “inactive”.
Take `N=C(N)c1ccc(-c2ccc(-c3ccccc3)s2)cc1`: the half-inhibitory concentration (IC50) in assay [2] stood at 773 nM; in the assay with Plasmodium falciparum it was 18900 nM.
As to `CC(=N)Nc1ccc(-c2ccc(-c3ccccc3)s2)cc1`, in the assay on Plasmodium falciparum, the IC50 was 970 nM. In addition, the inhibition entry in assay [1] was “inactive”.
As to `N=C(N)c1ccc(-c2ccc(-c3ccc(C(=N)N)cc3)o2)cc1` [FURAMIDINE], in the assay with Plasmodium falciparum, the IC50 came out at 0.5 nM.
Take `CC(=O)Nc1ccc(-c2ccc(-c3ccccc3)o2)cc1`: the inhibition result in assay [1] is “inactive”.
As to `N=C(N)c1ccc(-c2ccc(-c3ccccc3)o2)cc1`, the IC50 in the assay on Plasmodium falciparum turned out to be 1500 nM.
For the compound `Cc1oc(-c2ccc(C(=N)N)cc2)cc1-c1ccccc1`, the inhibition result in assay [1] is “inactive”.
The same measure, in the same setting: for `COC(=N)c1ccc(-c2ccc(-c3ccccc3)o2)cc1` the value was “inactive”; for `N=C(NO)c1ccc(-c2ccc(-c3ccccc3)o2)cc1`, “inactive”.
For the compound `CC(=O)Nc1cccc(-c2ccc(-c3ccccc3)s2)c1`, the IC50 in assay [2] was determined as 2000 nM.

Values taken from ChEMBL document CHEMBL4219166, “Evaluation of analogues of furan-amidines as inhibitors of NQO2” (Bioorg Med Chem Lett, 2018).
